Experimental data from ChEMBL document CHEMBL1126766 (J Med Chem, 1993).

Species: Cavia porcellus
Assay: Effective concentration for guinea pig ileum contraction in an in vitro assay
Type: functional
Conditions: not given

Row | SMILES | EC50
1 | CCCCCC/N=C(\S)NCc1ccc(O)c(OC)c1 | 0.18 µM
2 | CCCC/N=C(\S)NCc1ccc(O)c(OC)c1 | 3.4 µM
3 | CCCCCCCC/N=C(\S)NCc1ccc(O)c(OC)c1 | 0.06 µM
4 | CCCCC/N=C(\S)NCc1ccc(O)c(OC)c1 | 1.8 µM
5 | CCCCCCC/N=C(\S)NCc1ccc(O)c(OC)c1 | 0.1 µM

Molecular target: T1, Vanilloid receptor (Rattus norvegicus, UniProt Q9ERZ8+Q9WUD2+O35433)
Assay: In vitro effective concentration for [Ca2+] uptake into dorsal root ganglia neurones in culture
Type: functional
Conditions: not given

Row | SMILES | EC50
6 | COc1cc(CNC(=O)CCCCCN)ccc1O.O=C(O)C(F)(F)F | > 100 µM
7 | COc1cc(CNC(=O)/C=C/c2ccc(N(C)C)cc2)ccc1O | 4.39 µM
8 | COc1cc(CNC(=O)/C=C/c2ccc(Cl)cc2Cl)ccc1O | 0.62 µM
9 | CCCCCC/N=C(\S)NCc1ccc(O)c(OC)c1 | 0.18 µM
10 | COc1cc(CNC(=O)C#Cc2ccc(Cl)cc2)ccc1O | 4.1 µM
11 | COc1cc(C/N=C(/N)S)ccc1O | > 100 µM
12 | COc1cc(CC(=O)NCCc2ccc(Cl)cc2)ccc1O | 0.66 µM
13 | CCCC/N=C(\S)NCc1ccc(O)c(OC)c1 | 9.48 µM
14 | COCCOCC(=O)NCc1ccc(O)c(OC)c1 | > 100 µM
15 | COc1cc(CNC(=O)/C=C/c2ccc(NC=O)cc2)ccc1O | 1000 µM
16 | COCCOCCOCC(=O)NCc1ccc(O)c(OC)c1 | > 100 µM
17 | COc1cc(C/N=C(\S)NC(c2ccccc2)c2ccccc2)ccc1O | 0.27 µM
18 | COc1cc(C/N=C(\S)NC2[C@H]3C[C@@H]4C[C@@H](C[C@H]2C4)C3)ccc1O (stereo partly drawn) | 1.08 µM
19 | COc1cc(CNC(=O)/C=C/c2ccccc2)ccc1O | 11.8 µM
20 | COc1cc(CNC(=O)/C=C/c2ccc(I)cc2)ccc1O | 0.35 µM
21 | COc1cc(CNC(=O)/C=C\c2ccc(Cl)cc2)ccc1O | 50.1 µM
22 | COc1cc(CNC(=O)CCCCCNC(=O)OC(C)(C)C)ccc1O | 79.8 µM
23 | COc1cc(CNC(=O)CCc2ccccc2)ccc1O | 45.26 µM
24 | COc1cc(CNC(=O)/C=C/c2ccc(-c3ccccc3)cc2)ccc1O | 0.24 µM
25 | COc1cc(CNC(=O)CCc2ccc([N+](=O)[O-])cc2)ccc1O | 21 µM
26 | COc1cc(CNC(=O)/C=C/c2ccc(C#N)cc2)ccc1O | 26.5 µM
27 | CCCCC/N=C(\S)NCc1ccc(O)c(OC)c1 | 1.96 µM
28 | COc1cc(CNC(=O)/C=C/c2ccc(Cl)cc2)ccc1O | 1.24 µM
29 | COc1cc(CNC(=O)/C=C/c2cccc(Cl)c2)ccc1O | 2.58 µM
30 | COc1cc(CNC(=O)CCc2ccc(O)cc2)ccc1O | > 100 µM
31 | COc1cc(CNC(=O)Cc2ccc(Cl)cc2)ccc1O | 7.77 µM
32 | COc1cc(CNC(=O)CCc2ccc(Cl)cc2)ccc1O | 3.09 µM
33 | COc1cc(CNC(=O)CCCCCCC(C)C)ccc1O [DIHYDROCAPSAICIN] | 0.19 µM

Molecular target: T1, Vanilloid receptor
Assay: In vitro effective concentration for Ca++ uptake into dorsal root ganglia neurones in culture
Type: functional
Conditions: not given
Outline: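 Uptake of 45Ca2+ tracer into cultured dorsal root ganglion neurones, evoked by the applied agonist analogues. Potency is expressed as EC50 in μM, reported ± an error term. Full assay details are held in an earlier paper of the series.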

Row | SMILES | EC50
34 | CCCCCCCCCC/N=C(\S)NCc1ccc(O)c(OC)c1 | 0.11 µM
35 | COc1cc(C/N=C(\S)NC(c2ccccc2)(c2ccccc2)c2ccccc2)ccc1O | > 100 µM
36 | CCCCCCCC/C=C/CCCCCCC/N=C(\S)NCc1ccc(O)c(OC)c1 | > 100 µM
37 | COc1cc(CNC(=O)CBr)ccc1O | > 100 µM
38 | CCCCCCCCCCCCCCCCCC/N=C(\S)NCc1ccc(O)c(OC)c1 | 8.1 µM
39 | CCCCCCCCCCCCCCCCCC(=O)NCc1ccc(O)c(OC)c1 | > 100 µM
40 | CCCCCCCCCCCC/N=C(\S)NCc1ccc(O)c(OC)c1 | 0.16 µM
41 | COc1cc(CNC(=O)CCc2ccc(N=[N+]=[N-])cc2)ccc1O | 4.2 µM
42 | COCCOCCOCC(=O)NCCCCCCCCCCC(=O)NCc1ccc(O)c(OC)c1 | > 100 µM
43 | COc1cc(CNC(=O)/C=C/c2ccc([N+](=O)[O-])cc2)ccc1O | 4.58 µM
44 | CCCCCCC/N=C(\S)NCc1ccc(O)c(OC)c1 | 0.29 µM
45 | CCCCCCCCCCCCCCCC/N=C(\S)NCc1ccc(O)c(OC)c1 | > 100 µM
46 | COc1cc(CNC(=O)CCl)ccc1O | > 100 µM
47 | CCCCCCCC/C=C/CCCCCCCC(=O)NCc1ccc(O)c(OC)c1 | 0.36 µM
48 | CCCCCCCCC/N=C(\S)NCc1ccc(O)c(OC)c1 | 0.1 µM
49 | COc1cc(CNC(=O)CCCCCCCCCCC(=O)O)ccc1O | > 100 µM
50 | CCCCCCCC/C=C\CCCCCCCC(=O)NCc1ccc(O)c(OC)c1 [OLVANIL] | 0.17 µM

Same assay, conditions: read-out: EC50

Row | SMILES | EC50
51 | CCCCCCCC/N=C(\S)NCc1ccc(O)c(OC)c1 | 0.06 µM
52 | CCCCCCCCC(=O)NCc1ccc(O)c(OC)c1 [NONIVAMIDE] | 0.55 µM

Species: Mus musculus
Assay: Effective analgesic dose in mouse tail-flick latency assay
Type: functional
Conditions: not given

Row | SMILES | ED50
53 | CCCCCC/N=C(\S)NCc1ccc(O)c(OC)c1 | 12.5 µmol/kg
54 | CCCC/N=C(\S)NCc1ccc(O)c(OC)c1 | > 50 µmol/kg
55 | CCCCCCCC/N=C(\S)NCc1ccc(O)c(OC)c1 | 3.2 µmol/kg
56 | CCCCC/N=C(\S)NCc1ccc(O)c(OC)c1 | > 50 µmol/kg
57 | CCCCCCC/N=C(\S)NCc1ccc(O)c(OC)c1 | 15 µmol/kg
58 | COc1cc(CNC(=O)CCCC/C=C/C(C)C)ccc1O [CAPSAICIN] | 15 µmol/kg
